# Screens from PubChem.
# This is a sample that favours compounds with a hit; in the whole collection about 3.1% have one here.
# HSF1 activator = increases HSF-1 driven luciferase reporter signal; NIH3T3-HGL HSF-1 luciferase reporter, MG132, 8 h; 100% = twice DMSO control signal; activation, % at 9 µM; 1.7% of 300,000 active;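 active means mean replicate activation of at least 50% with a set share of replicates each reaching 50%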;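 further: 0% = median of the neutral control wells and 100% = twice that signal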
# TbHK1 inh = blocks Trypanosoma brucei hexokinase 1 activity. 0.11% of 220,000 active. inhibition, % at 10 µM. AID 1430. recombinant TbHK1, G6PDH-coupled NADH A340;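 active means inhibition of 50% or more in the single-dose primary screen; inactive means inhibition below 50%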
# HSF1 inhib = HSF1 inhibition | 0.77% of 300,000 active | activity change, negative = inhibition, % at 7.5 µM (by protocol) | NIH3T3-HGL HSE-luciferase, MG132-induced, luminescence 8 h; hits give low values | AID 2098;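 active means more than half of replicate wells show activity change below -50%, luminescence cut by over half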;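 further: luciferase reports HSF-1 transcriptional activity via heat shock element; 0% = median of DMSO wells and -100% = zero luminescence signal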
# HSP90 inh = blocks HSP90-mediated luciferase refolding in reticulocyte lysate | 0.91% of 290,000 active | inhibition, % at 5.6 µM | Rabbit reticulocyte lysate, luciferase refolding luminescence, 3 h;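 active means inhibition above the screen-wide mean plus 3 SD, computed separately per campaign, cut at about 16% in these data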;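 further: 0% = DMSO wells and 100% = 60 µM geldanamycin wells; inhibitors lower the luminescence because luciferase stays unfolded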
# HKDC1 inh = inhibitors of human hexokinase HKDC1 | Q2TB90 | recombinant HKDC1, G6PDH/diaphorase resazurin coupled fluorescence | inhibition, % at 20 µM | 0.16% of 340,000 active | AID 493160;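 active means inhibition above about 35% when tested at 20 µM, limit read from the data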;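 further: plate controls were DMSO wells with enzyme for no effect and DMSO wells lacking enzyme for full effect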
# Target sequence (Q2TB90 whole entry, looked up): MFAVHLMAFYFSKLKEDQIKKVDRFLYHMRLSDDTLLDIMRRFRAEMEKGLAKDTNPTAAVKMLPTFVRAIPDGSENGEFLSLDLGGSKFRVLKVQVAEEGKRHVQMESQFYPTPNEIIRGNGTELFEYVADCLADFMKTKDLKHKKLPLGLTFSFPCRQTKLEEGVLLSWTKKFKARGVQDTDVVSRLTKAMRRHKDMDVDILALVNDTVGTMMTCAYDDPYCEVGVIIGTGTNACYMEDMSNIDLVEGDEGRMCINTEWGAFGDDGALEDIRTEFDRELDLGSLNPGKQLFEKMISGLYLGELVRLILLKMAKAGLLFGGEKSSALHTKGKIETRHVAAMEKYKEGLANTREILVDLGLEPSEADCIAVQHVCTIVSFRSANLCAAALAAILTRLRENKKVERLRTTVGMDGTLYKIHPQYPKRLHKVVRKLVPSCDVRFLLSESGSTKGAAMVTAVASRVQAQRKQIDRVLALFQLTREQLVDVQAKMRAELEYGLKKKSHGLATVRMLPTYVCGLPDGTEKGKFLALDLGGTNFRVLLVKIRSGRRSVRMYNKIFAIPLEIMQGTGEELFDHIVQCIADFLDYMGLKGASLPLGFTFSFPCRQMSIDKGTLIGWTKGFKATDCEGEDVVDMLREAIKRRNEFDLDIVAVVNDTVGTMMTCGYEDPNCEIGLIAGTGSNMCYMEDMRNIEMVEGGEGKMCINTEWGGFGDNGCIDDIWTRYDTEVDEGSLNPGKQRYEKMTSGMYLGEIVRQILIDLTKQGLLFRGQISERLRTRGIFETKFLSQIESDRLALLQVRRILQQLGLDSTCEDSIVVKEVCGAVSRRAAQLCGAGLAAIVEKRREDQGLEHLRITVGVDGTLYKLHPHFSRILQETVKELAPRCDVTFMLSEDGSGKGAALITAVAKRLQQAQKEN
#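 Test system: recombinant HKDC1 (HK5) hexokinase enzyme, produced in-house / Doses: 20 µM test compound, 1% DMSO / Timing: 90 min, room temperature / Detection: G6PDH/diaphorase-coupled fluorescence, 1 mM NADP, 100 µM resazurin, 525/613 nm / Control set: DMSO wells with and without enzyme mix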
# Hsp70 act = Hsp70 transcriptional activation, primary screen. HeLa Hsp70 promoter luciferase reporter, luminescence; scaled: vehicle 0, proteasome-inhibitor control 100%. activation, % at 10 µM. 0.04% of 200,000 active. AID 1203;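 active means activation above the mean across all tested compounds plus 3 SD, cutoff set per campaign, cut at about 5.5% in these data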;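 further: 100% = MG132 at 30 µM as the positive control and 0% = DMSO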
# * = called active by the depositor; nt = no result given.
SMILES,HSF1 activator,TbHK1 inh,HSF1 inhib,HSP90 inh,HKDC1 inh,Hsp70 act
CCOc1cc(C(=S)N2CCOCC2)ccc1OS(=O)(=O)c1ccc(OC)cc1,-83,nt,-78*,4,-3,nt
Cc1cc(C2=NNC(=NC3CCCCC3)SC2)c(C)n1-c1c(C)n(C)n(-c2ccccc2)c1=O,13,-16,8,-4,-12,0
Cc1ccc(C(=O)N/C(=C\c2ccc(-c3cccc([N+](=O)[O-])c3)o2)C(=O)NCCCN(C)C)cc1,10,nt,-2,4,-5,nt
COc1ccc(CNC(=O)C2CCN(S(=O)(=O)c3cccc(C(F)(F)F)c3)CC2)cc1,nt,nt,nt,nt,-4,nt
O=C1c2ccccc2C(=O)N1CCSc1ccccc1,103*,2,65,1,3,1
O=C(OCc1ccccc1)N1CCC2CC1c1cc(NCCc3ccccc3)ccc12 (centres undefined),nt,nt,nt,nt,4,nt
CC(C)CN(C(=O)COC(=O)c1ccccc1SCC(=O)N1CCCC1)C1CCS(=O)(=O)C1 (centres undefined),nt,nt,nt,nt,-4,nt
O=C(NC1C2CC3CC(C2)CC1C3)c1ccc(Br)o1 (centres undefined),-5,nt,6,9,-6,nt
Cn1c(=O)c([N+](=O)[O-])c(Cl)c2ccccc21,-74,-6,-73*,2,4,0
CCOC(CNC(=O)C(=O)Nc1cc2c3c(c1)CCC(=O)N3CCC2)OCC,-19,nt,-7,0,-7,nt
Fc1ccccc1Cn1nnc(-c2ccc3c(c2)OCO3)n1,83*,5,52,-1,5,0
O=C(Nc1cccc2ccccc12)c1ccc([N+](=O)[O-])o1,72*,nt,58,2,-3,nt
COc1ccc2cc3c(N)nn(C(=O)c4ccccc4Cl)c3nc2c1,-63,-25,-51*,-4,-1,nt
COc1ccc2c(COC(=O)CCS(=O)(=O)c3ccccc3)cc(=O)oc2c1,-22,-8,2,0,nt,0
CCN(c1ccccc1)S(=O)(=O)c1ccc(Cl)c(C(=O)NCc2ccco2)c1,nt,nt,nt,nt,0,nt
Clc1ccccc1-c1nc(-c2ccccc2)n[nH]1,54*,6,24,0,-6,0
Cc1cccc(C)c1NC(=O)COC(=O)c1cc[n+]([O-])cc1,12,nt,3,nt,4,nt
CC(C)S(=O)(=O)c1cnc(-c2cccnc2)nc1N,-2,-1,-8,-3,1,nt
CCOC(=O)c1sc(N)c(C#N)c1CSc1nc2ccc(OCC)cc2[nH]1,-4,-8,7,1,2,0
Cc1cc2oc(=O)cc(CN3CCCCC3C)c2cc1Cl (centres undefined),-6,nt,-7,-3,0,nt
COc1ccc(S(=O)(=O)NCCc2c(C)nn(C)c2Oc2ccccc2)cc1,12,-4,1,0,-2,0
CCS(=O)(=O)c1ccc(O)c(NC(=O)Nc2ccc(C(C)(C)C)cc2)c1,-11,-3,-4,-4,1,nt
Nc1nnc(CC(=O)N/N=C/c2ccc(-c3ccc(F)cc3)o2)s1,8,-74,7,14,-3,nt
O=C(Cn1cnc2scc(-c3ccc(F)cc3)c2c1=O)NCC(c1ccco1)N1CCCC1 (centres undefined),nt,nt,nt,nt,-3,nt
O=[N+]([O-])c1ccc(CSc2nc3ccccc3[nH]2)cc1,121*,0,67,2,-8,0
SMILES,HSF1 activator,TbHK1 inh,HSF1 inhib,HSP90 inh,HKDC1 inh,Hsp70 act
CC(C)c1ccc(OCC(=O)N2CCCCCC2)c(Br)c1,101*,1,61,-4,2,0
Cc1ccc(C(=O)NNC(=O)c2ccc(S(=O)(=O)N(C)c3ccccc3)cc2)cc1,nt,nt,nt,nt,2,nt
COc1cc(/C=C/c2ccc3cccc(OC)c3n2)c(OC(C)=O)c([N+](=O)[O-])c1,7,-16,-13,-2,3,0
O=C(Nc1ccc(N2CCN(C(=O)c3ccc(Cl)cc3)CC2)cc1)c1ccc([N+](=O)[O-])o1,-6,-5,6,0,0,0
c1ccc(-c2nc3nc4ccccc4nc3n2Cc2ccco2)cc1,-3,-16,8,3,5,0
O=C(/C=C/c1ccc(-c2ccccc2)o1)c1ccccc1,72*,15,42,8,9,0
O=C(NNc1cccc(Cl)n1)Nc1ccc(Cl)cc1,77*,0,33,-11,-7,0
CCCc1ccc2oc(C(=O)N(C)Cc3nccs3)c(C)c2c1,67*,nt,28,-5,1,nt
Cc1nn(-c2ccccc2)c(N)c1C(O)(CSc1nccn1C)C(F)(F)F (centres undefined),-91,-1,-91*,-1,-4,0
O=C(N/N=C/c1ccc(-c2cccc([N+](=O)[O-])c2)o1)c1ccccc1O,58*,4,25,1,-9,0
Cc1[nH]nc(-c2ccc(O)c(C)c2O)c1-c1cnn(-c2ccccc2)c1,67*,5,29,-2,-1,0
COCCCNC(=O)/C(C#N)=C/c1ccc(F)cc1,68*,-1,18,-4,-3,0
Nc1ccc(C(=O)Nc2nc3ccccc3s2)cc1,57*,-30,33,5,4,0
C=C(C)c1nc(Oc2ccccc2)nc(Oc2ccccc2)n1,nt,nt,nt,nt,6,nt
Cc1ccc(-c2nc(NC(=O)c3nn(C)cc3[N+](=O)[O-])sc2C)cc1,28,-20,8,5,-2,1
Cc1cccc(/C(N)=N/OC(=O)c2cccnc2)c1,38,-8,14,5,6,0
CC(C)c1ccc(/C=C/C(=O)n2nnc3ccccc32)cc1,83*,3,47,0,27,0
COc1ccc(NC(=O)CSc2c3c(nc4cc(Cl)ccc24)CCCC3)cc1OC,128*,-10,74,3,5,0
COc1ccc(C)cc1NC(=O)C1CCN(C(=O)c2ccc(C(C)(C)C)cc2)CC1,37,nt,6,-4,2,nt
CC(=O)Nc1cc(OC(C)=O)c2nonc2c1OC(C)=O,nt,-10,nt,85*,9,0
COc1ccc(CNc2ncc(-c3ccc(Cl)cc3)n2C)c(OC)c1OC,7,nt,-2,3,2,nt
Cc1oc2c(C)c(O)ccc2c(=O)c1-c1cnn(-c2ccccc2)c1,3,25,0,1,-3,0
COC(=O)c1ccc2nc(-c3ccc(S(C)(=O)=O)cc3)cn2c1,8,-5,7,1,-5,0
O=C(/C=C/c1ccc(Cl)cc1)NC(=S)Nc1ccc(CN2CCOCC2)cc1,86*,-2,53,-6,-4,0
O=C(OCC(=O)N1CCN(C(=O)c2ccco2)CC1)c1ccccc1NCCO,-4,nt,-3,nt,-4,nt
